This is an account of results in ChEMBL document CHEMBL1154929, “Novel tetrahydrochinoline derived CETP inhibitors” (Bioorg Med Chem Lett, 2010).

In series [1] the target is T1, Cholesteryl ester transfer protein (Homo sapiens, UniProt P11597).
T1 sequence (P11597 whole entry): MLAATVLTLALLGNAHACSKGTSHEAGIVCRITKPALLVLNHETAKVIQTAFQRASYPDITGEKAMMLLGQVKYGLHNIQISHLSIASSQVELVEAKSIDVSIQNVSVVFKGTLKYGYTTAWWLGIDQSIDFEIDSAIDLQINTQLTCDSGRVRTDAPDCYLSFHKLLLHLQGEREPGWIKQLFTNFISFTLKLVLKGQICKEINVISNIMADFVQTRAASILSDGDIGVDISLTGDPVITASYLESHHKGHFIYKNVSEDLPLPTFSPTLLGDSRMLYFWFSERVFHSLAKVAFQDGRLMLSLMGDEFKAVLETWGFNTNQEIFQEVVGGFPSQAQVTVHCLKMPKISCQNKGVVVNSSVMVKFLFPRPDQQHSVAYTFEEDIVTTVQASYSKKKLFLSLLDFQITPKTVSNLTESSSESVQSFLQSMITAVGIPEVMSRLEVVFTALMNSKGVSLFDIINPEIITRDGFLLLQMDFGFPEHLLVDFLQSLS
Kind of series: Inhibition of CETP assessed as cholesterol ester transfer after 4 hrs by microemulsion based fluorescence assay. The method, boiled down: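 CETP-containing sample (1–3 µg CETP enriched from human plasma) incubated at 37 °C for 4 h with compound in DMSO and a liposome emulsion (1 vol donor, 1 vol buffer, 2 vol acceptor). Liposomes were made by dioxane injection into 50 mM Tris/HCl pH 7.3, 150 mM NaCl, 2 mM EDTA, then sonicated. Read-out was the fluorescence increase versus a DMSO control.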

Series [2] addresses T1, Cholesteryl ester transfer protein. As to the kind of experiment: Inhibition of human plasma CETP assessed as [3H]cholesterol ester transfer after 18 hrs by scintillation proximity assay. The class given is cell-free. Put shortly: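 Scintillation proximity assay. HDL-³H-cholesteryl ester (~50,000 cpm) and biotin-LDL were incubated at 37 °C for 18 h with CETP (1 mg/ml stock) in […]/0.15 M NaCl/0.1% BSA/0.05% NaN₃ pH 7.4. Compound was dissolved in 10% DMSO/1% BSA. Streptavidin SPA beads were added with 1 h shaking, then scintillation counting. Buffer-only and CETP incubations served as controls.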

Series [3] shares this target. As to the kind of experiment: Inhibition of human plasma CETP assessed as cholesterol ester transfer after 24 hrs by fluorescence assay. The class given is cell-free. Put shortly: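 Donor liposomes (12% v/v) and compound in DMSO (2% v/v) added to human plasma (86% v/v) and incubated at 37 °C for 24 h. Transfer was taken as the fluorescence change at 510/520 nm, compared with a DMSO control.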

The nature of series [4]: Oral bioavailability in dog. To be noted: in vivo. The class given is ADME, organism-based, Canis lupus familiaris.
The nature of series [5]: Half life in rat plasma. The class given is ADME, organism-based.
Series [6] in a line: Half life in dog plasma. The class given is ADME, organism-based, Canis lupus familiaris.
Series [7] in a line: Oral bioavailability in rat. The class given is ADME, organism-based. The settings on record: in vivo.
Series [8] is described as follows: Half life in mouse plasma. The class given is ADME, organism-based.

In general, IC50 refers to the point on the concentration scale where inhibition reaches its midpoint. Take `CC(C)c1nc2c(c(C3CCCCC3)c1[C@@H](F)c1ccc(C(F)(F)F)cc1)[C@@H](O)CC(C)(C)C2`: the results for the IC50 in series [1], in series [2] and in series [3] were 30 nM, 23 nM and 75 nM, respectively.
`CC1(C)Cc2nc(C3CCCC3)c(C(=O)c3ccc(C(F)(F)F)cc3)c(C3CC3)c2[C@@H](O)C1`: the IC50 in series [1] is 3000 nM.
Take `CC(C)c1nc2c(c(C3CCCCC3)c1[C@@H](F)c1ccc(C(F)(F)F)cc1)[C@@H](O)CC1(CCC1)C2`: the results for the IC50 in series [1], in series [2] and in series [3] were 17 nM, 33 nM and 70 nM, respectively.
As to `CC1(C)Cc2nc(C3CCCC3)c(C(=O)c3ccc(C(F)(F)F)cc3)c(C3CCN(C(=O)OCc4ccccc4)CC3)c2[C@@H](O)C1`, the IC50 in series [1] stood at 500 nM.
On to `CC(C)c1c(C(=O)c2ccc(C(F)(F)F)cc2)c(C2CCCC2)nc2c1[C@@H](O)CC(C)(C)C2`, for which the IC50 in series [1] came to 600 nM.
The same measure, in the same setting: under `CC1(C)Cc2nc(C3CCCC3)c(C(=O)c3ccc(C(F)(F)F)cc3)c(C3CCNCC3)c2[C@@H](O)C1` stands greater than 20000 nM; under `CC1(C)Cc2nc(C3CCCC3)c(C(=O)c3ccc(C(F)(F)F)cc3)c(CC(F)(F)F)c2[C@@H](O)C1`, 3000 nM.
As for `CC1(C)Cc2nc(C3CCCC3)c(C(=O)c3ccc(C(F)(F)F)cc3)c(N3CCCC3)c2[C@@H](O)C1`, in series [1], the IC50 was determined as 4000 nM.
Take `CC1(C)Cc2nc(C3CCCC3)c([C@@H](F)c3ccc(C(F)(F)F)cc3)c(-c3ccc(F)cc3)c2[C@@H](O)C1`: the concentration for half-maximal inhibition (IC50) in series [1] was 31 nM.
On the same count and under the same terms, under `CC1(C)Cc2nc(C3CCCC3)c(C(=O)c3ccc(C(F)(F)F)cc3)c(C3CCCC3)c2[C@@H](O)C1` stands 90 nM.
One may read the bioavailability as the share of a dose that reaches the circulation, judged against a reference dose that is usually intravenous. Higher therefore signals much systemic uptake. One may read the half-life as how long it takes for the measured level to halve. Low values mean rapid decline, high ones slow decline. Regarding `CC1(C)Cc2nc(C3CCCC3)c([C@@H](F)c3ccc(C(F)(F)F)cc3)c(C3CCCCC3)c2[C@@H](O)C1`, the IC50 in series [1] worked out at 25 nM; in series [2], 7 nM; in series [3], 50 nM. Also, the bioavailability in series [4] was determined as 74%; in series [7], 44%. Also, the values for the half-life in series [5], in series [6] and in series [8] were 7.2 h, 8.6 h and 5 h, respectively.
For `CC1(C)Cc2nc(C3CCCC3)c(C(=O)c3ccc(C(F)(F)F)cc3)c(CCl)c2[C@@H](O)C1`, the IC50 in series [1] worked out at 15000 nM.
Still for that read-out and setting: under `CCc1c(C(=O)c2ccc(C(F)(F)F)cc2)c(C2CCCC2)nc2c1[C@@H](O)CC(C)(C)C2` stands 4500 nM; under `CC(C)c1nc2c(c(C3CCCCC3)c1C(=O)c1ccc(C(F)(F)F)cc1)[C@@H](O)CC1(CCC1)C2`, 33 nM; under `CC(C)c1nc2c(c(-c3ccc(F)cc3)c1[C@@H](F)c1ccc(C(F)(F)F)cc1)[C@@H](O)CC1(CCC1)C2`, 24 nM.
Same read-out and setting: under `CC1(C)Cc2nc(C3CCCC3)c(C(=O)c3ccc(C(F)(F)F)cc3)c(CN3CCCCC3)c2[C@@H](O)C1` stands 15000 nM.
For `CC1(C)Cc2nc(C3CCCC3)c(Cc3ccc(C(F)(F)F)cc3)c(C3CCCCC3)c2[C@@H](O)C1`, the results for the IC50 in series [1] and in series [3] were 39 nM and 300 nM, respectively.
For the compound `O=C(c1ccc(C(F)(F)F)cc1)c1c(C2CCCC2)nc2c(c1C1CCCCC1)[C@@H](O)CC1(CCC1)C2`, the IC50 in series [1] worked out at 55 nM.
The same measure, in the same setting: under `CCOC(=O)c1c(C(=O)c2ccc(C(F)(F)F)cc2)c(C2CCCC2)nc2c1[C@@H](O)CC(C)(C)C2` stands greater than 20000 nM; under `CC1(C)Cc2nc(C3CCCC3)c(C(=O)c3ccc(C(F)(F)F)cc3)c(C3CCCCC3)c2[C@@H](O)C1`, 60 nM.
Regarding `O[C@H]1CC2(CCC2)Cc2nc(C3CCCC3)c([C@@H](F)c3ccc(C(F)(F)F)cc3)c(C3CCCCC3)c21`, the IC50 in series [1] was 22 nM; in series [2], 62 nM; in series [3], 60 nM.
For the compound `O=C(c1ccc(C(F)(F)F)cc1)c1c(C2CCCC2)nc2c(c1C1CCCC1)[C@@H](O)CC1(CCC1)C2`, in series [1], the IC50 was 70 nM.
Regarding `CCC(C)c1c(C(=O)c2ccc(C(F)(F)F)cc2)c(C2CCCC2)nc2c1[C@@H](O)CC(C)(C)C2` (stereo not given in full), the IC50 in series [1] worked out at 2000 nM.
Still for that read-out and setting: as for `CC(C)c1nc2c(c(C3CCCCC3)c1[C@@H](O)c1ccc(C(F)(F)F)cc1)[C@@H](O)CC1(CCC1)C2`, the figure is 70 nM; as for `CCCCCc1c(C(=O)c2ccc(C(F)(F)F)cc2)c(C2CCCC2)nc2c1[C@@H](O)CC(C)(C)C2`, 2000 nM.
The same measure, in the same setting: as for `CC(C)c1nc2c(c(C3CCCCC3)c1[C@@H](O)c1ccc(C(F)(F)F)cc1)[C@@H](O)CC(C)(C)C2` (relative stereo), the figure is 80 nM.
On the same count and under the same terms, under `O[C@@H](c1ccc(C(F)(F)F)cc1)c1c(C2CCCC2)nc2c(c1C1CCCCC1)[C@@H](O)CC1(CCC1)C2` stands 100 nM; under `CC1(C)Cc2nc(C3CCCC3)c([C@@H](O)c3ccc(C(F)(F)F)cc3)c(C3CCCCC3)c2[C@@H](O)C1` (relative stereo), 100 nM.
For `CC(C)c1c(C(=O)c2ccc(C(F)(F)F)cc2)c(C2CCCC2)nc2c1[C@@H](O)CC1(CCC1)C2`, the concentration for half-maximal inhibition (IC50) in series [1] was 300 nM.
The same measure, in the same setting: as for `CC(C)c1nc2c(c(C3CCCCC3)c1C(=O)c1ccc(C(F)(F)F)cc1)[C@@H](O)CC(C)(C)C2`, the figure is 70 nM; as for `CCCc1c(C(=O)c2ccc(C(F)(F)F)cc2)c(C2CCCC2)nc2c1[C@@H](O)CC1(CCC1)C2`, 600 nM.
